Key:
[1] = molecular target: Protein kinase C delta type (Mus musculus, UniProt P28867, F243G); assay: Displacement of [3H]PDBu from protein kinase C delta C1b domain mutant (F13G)
In short: (§1)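 PKCδ C1b domain, wild type or sequence-confirmed point mutant, expressed as a GST-fusion protein in E. coli and used purified or as total lysate. Incubated 5 min at 18 °C with [3H]PDBu, […] phosphatidylserine, 1 mM EGTA and varied unlabeled ligand. Protein was precipitated with 35% poly(ethylene glycol) and centrifuged, and supernatant and pellet radioactivity counted. Ki was calculated from final ligand concentrations.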

[2] = molecular target: Protein kinase C delta type (Mus musculus, UniProt P28867, L250G); assay: Displacement of [3H]PDBu from protein kinase C delta C1b domain mutant (L20G); in short: as §1
[3] = molecular target: Protein kinase C delta type (Mus musculus, UniProt P28867, P241G); assay: Displacement of [3H]-PDBu from protein kinase C delta C1b domain mutant (P11G); in short: as §1
[4] = molecular target: Protein kinase C delta type (Mus musculus, UniProt P28867, Q257V); assay: Displacement of [3H]PDBu from protein kinase C delta C1b domain mutant (Q27V); in short: as §1
[5] = molecular target: Protein kinase C delta type (Mus musculus, UniProt P28867, T242G); assay: Displacement of [3H]PDBu from protein kinase C delta C1b domain mutant (T12G); in short: as §1
[6] = molecular target: Protein kinase C delta type (Mus musculus, UniProt P28867, T8G); assay: Displacement of [3H]PDBu from protein kinase C delta C1b domain mutant (T8G); in short: as §1
[7] = molecular target: Protein kinase C delta type (Mus musculus, UniProt P28867); assay: Displacement of [3H]PDBu from protein kinase C delta C1b domain (Wild type); in short: as §1
[8] = molecular target: Protein kinase C delta type (Mus musculus, UniProt P28867, W252G); assay: Displacement of [3H]PDBu from protein kinase C delta C1b domain mutant (W22G)
Sequence of Protein kinase C delta type (Mus musculus, UniProt P28867, W252G) (P28867 whole entry W252G, the tested form may be a part): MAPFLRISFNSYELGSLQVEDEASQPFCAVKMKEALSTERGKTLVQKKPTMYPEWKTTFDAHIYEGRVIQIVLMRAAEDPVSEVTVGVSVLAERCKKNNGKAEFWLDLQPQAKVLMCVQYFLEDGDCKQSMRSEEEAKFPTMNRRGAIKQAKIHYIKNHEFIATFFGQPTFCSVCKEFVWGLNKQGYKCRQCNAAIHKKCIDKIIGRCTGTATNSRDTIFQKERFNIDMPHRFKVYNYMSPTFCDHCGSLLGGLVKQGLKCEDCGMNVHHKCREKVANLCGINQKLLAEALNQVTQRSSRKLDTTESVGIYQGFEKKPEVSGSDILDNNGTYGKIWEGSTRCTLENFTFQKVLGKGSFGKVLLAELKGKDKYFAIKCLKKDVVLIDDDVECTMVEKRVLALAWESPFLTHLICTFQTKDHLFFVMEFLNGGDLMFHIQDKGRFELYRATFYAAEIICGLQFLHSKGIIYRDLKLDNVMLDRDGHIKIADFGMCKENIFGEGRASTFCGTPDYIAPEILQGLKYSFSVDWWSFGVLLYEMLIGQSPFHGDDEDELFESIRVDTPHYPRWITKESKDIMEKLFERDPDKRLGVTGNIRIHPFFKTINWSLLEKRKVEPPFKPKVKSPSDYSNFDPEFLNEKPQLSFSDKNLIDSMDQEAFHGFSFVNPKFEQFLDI

Sequence of Protein kinase C delta type (Mus musculus, UniProt P28867, P241G) (P28867 whole entry P241G, the tested form may be a part): as the sequence (P28867 whole entry W252G, the tested form may be a part) above, with P241G, G252W counted along it
Sequence of Protein kinase C delta type (Mus musculus, UniProt P28867, T242G) (P28867 whole entry T242G, the tested form may be a part): as the sequence (P28867 whole entry W252G, the tested form may be a part) above, with T242G, G252W counted along it
Sequence of Protein kinase C delta type (Mus musculus, UniProt P28867, F243G) (P28867 whole entry F243G, the tested form may be a part): as the sequence (P28867 whole entry W252G, the tested form may be a part) above, with F243G, G252W counted along it
Sequence of Protein kinase C delta type (Mus musculus, UniProt P28867, T8G) (P28867 whole entry, looked up, stated change not applied, the tested form may be a part): as the sequence (P28867 whole entry W252G, the tested form may be a part) above, with G252W counted along it
Sequence of Protein kinase C delta type (Mus musculus, UniProt P28867) (P28867 whole entry, the tested form may be a part): as the sequence (P28867 whole entry W252G, the tested form may be a part) above, with G252W counted along it
Sequence of Protein kinase C delta type (Mus musculus, UniProt P28867, L250G) (P28867 whole entry L250G, the tested form may be a part): as the sequence (P28867 whole entry W252G, the tested form may be a part) above, with L250G, G252W counted along it
Sequence of Protein kinase C delta type (Mus musculus, UniProt P28867, Q257V) (P28867 whole entry Q257V, the tested form may be a part): as the sequence (P28867 whole entry W252G, the tested form may be a part) above, with G252W, Q257V counted along it

| SMILES | Ki [1] | Ki [2] | Ki [3] | Ki [4] | Ki [5] | Ki [6] | Ki [7] | Ki [8] |
| --- | --- | --- | --- | --- | --- | --- | --- | --- |
| CC(C)[C@H]1C(=O)N[C@H](CO)Cc2c[nH]c3cccc(c23)N1C [INDOLACTUM] | 10.9 nM | 66.2 nM | 7080 nM | 1100 nM | 25.3 nM | 658 nM |  |  |
| CC1=CC23C(=O)[C@@H](C=C(CO)[C@@H](O)[C@]2(O)[C@H]1OC(=O)c1ccccc1)[C@H]1[C@@H](C[C@H]3C)C1(C)C | 0.15 nM | 1.08 nM | 10.8 nM | 1.41 nM | 0.72 nM | 3.14 nM | 0.13 nM |  |
| CCCC(=O)O[C@@H]1[C@@H](C)[C@@]2(O)[C@@H](C=C(CO)C[C@]3(O)C(=O)C(C)=C[C@@H]23)[C@@H]2C(C)(C)[C@]12OC(=O)CCC | 0.82 nM | 6.59 nM | 210 nM | 14.2 nM | 1.24 nM | 18.4 nM | 0.351 nM | 25 nM |
| C=C(C)[C@@]12OC3(c4ccccc4)O[C@@H]1[C@@H]1C4O[C@]4(CO)[C@@H](O)[C@]4(O)C(=O)C(C)=C[C@H]4[C@@]1(O3)[C@H](C)[C@H]2OC(=O)/C=C/c1ccccc1 (stereo partly drawn) [THYMELEATOXIN] | 7.8 nM | 11.3 nM | 417 nM | 47.1 nM | 19.1 nM | 86.6 nM | 2.71 nM |  |

From ChEMBL document CHEMBL1134767, “Structural basis of binding of high-affinity ligands to protein kinase C: prediction of the binding modes through a new molecular dynamics method and evaluation by site-directed mutagenesis” (J Med Chem, 2001)
